# An excerpt weighted towards active compounds, which were near 3.1% of everything screened.
# PAFAH2 inh: inhibitors of human PAFAH2 | AID 492956 | inhibition, % at 3.39 µM | recombinant PAFAH2, FP-rhodamine activity probe, fluorescence polarization | Q99487 | 340,000 tested, 0.99% active;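 active = inhibition above the mean over all tested compounds plus 3 SD, cut at about 30% in these data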;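 note: inhibitors block probe labeling of enzyme so polarization drops; 0% = enzyme with DMSO and 100% = wells lacking PAFAH2 protein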
# Apaf1 inhib: inhibitors of human Apaf-1 apoptosome. O14727. reconstituted apoptosome caspase-3 activity, DEVD-Rh110 fluorescence. inhibition, % at 20 µM. 330,000 tested, 0.71% active. AID 489030; active = inhibition of at least 40% at 20 µM;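 note: plate controls were DMSO wells for no effect and DEVD-CHO caspase inhibitor wells for full effect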
# Target sequence (O14727 whole entry, looked up): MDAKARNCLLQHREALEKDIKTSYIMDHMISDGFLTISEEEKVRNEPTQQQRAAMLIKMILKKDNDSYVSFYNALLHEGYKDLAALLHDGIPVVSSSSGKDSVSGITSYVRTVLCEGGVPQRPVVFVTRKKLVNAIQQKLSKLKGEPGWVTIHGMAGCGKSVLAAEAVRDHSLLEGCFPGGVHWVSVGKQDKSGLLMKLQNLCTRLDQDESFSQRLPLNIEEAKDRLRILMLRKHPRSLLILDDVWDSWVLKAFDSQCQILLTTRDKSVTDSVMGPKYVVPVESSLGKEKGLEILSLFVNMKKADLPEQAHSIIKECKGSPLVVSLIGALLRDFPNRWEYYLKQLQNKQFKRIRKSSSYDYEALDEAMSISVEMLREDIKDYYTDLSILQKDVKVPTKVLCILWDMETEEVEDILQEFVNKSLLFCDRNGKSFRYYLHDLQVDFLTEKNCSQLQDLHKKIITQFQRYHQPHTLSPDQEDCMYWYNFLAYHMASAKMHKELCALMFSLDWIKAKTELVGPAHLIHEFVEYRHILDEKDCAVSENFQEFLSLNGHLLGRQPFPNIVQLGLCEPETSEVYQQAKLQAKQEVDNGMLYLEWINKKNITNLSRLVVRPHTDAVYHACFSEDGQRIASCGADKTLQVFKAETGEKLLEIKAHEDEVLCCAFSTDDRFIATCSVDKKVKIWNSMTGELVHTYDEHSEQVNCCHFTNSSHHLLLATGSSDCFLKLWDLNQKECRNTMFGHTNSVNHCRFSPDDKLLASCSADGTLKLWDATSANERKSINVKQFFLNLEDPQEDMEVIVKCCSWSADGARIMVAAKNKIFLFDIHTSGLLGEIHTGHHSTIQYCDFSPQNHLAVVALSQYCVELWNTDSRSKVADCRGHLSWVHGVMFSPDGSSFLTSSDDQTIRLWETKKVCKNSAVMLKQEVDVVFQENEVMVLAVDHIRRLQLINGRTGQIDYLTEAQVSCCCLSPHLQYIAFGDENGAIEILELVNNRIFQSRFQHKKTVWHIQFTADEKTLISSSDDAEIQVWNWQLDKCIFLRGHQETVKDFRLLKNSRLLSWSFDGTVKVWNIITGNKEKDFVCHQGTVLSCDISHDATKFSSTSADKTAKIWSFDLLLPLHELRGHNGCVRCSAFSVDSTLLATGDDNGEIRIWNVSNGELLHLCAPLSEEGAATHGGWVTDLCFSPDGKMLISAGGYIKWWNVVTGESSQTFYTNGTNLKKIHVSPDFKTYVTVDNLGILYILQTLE
#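 System: reconstituted apoptosome with Apaf-1, cytochrome c, caspase-9, procaspase-3, dATP; Signal: Rh110 fluorescence intensity; Schedule: 30 min compound preincubation, 50 min activation, room temperature; Reagent: cytochrome c trigger plus (Z-DEVD)2-Rh110 caspase-3 substrate.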
# pPAFAH FP inh: inhibitors of human plasma PAF acetylhydrolase (pPAFAH) | Q13093 | recombinant pPAFAH, FP-rhodamine probe fluorescence polarization | inhibition, % at 3.39 µM | 330,000 tested, 1.5% active | AID 463082;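 active = inhibition above the mean inhibition across the screen plus 3 SD, cut at about 25% in these data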;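 note: inhibitors block binding of the rhodamine activity-based probe so polarization drops; 0% = enzyme with DMSO and 100% = wells lacking pPAFAH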
# PAFAH1B3 FP inh: inhibitors of human PAFAH1B3; 340,000 tested, 0.28% active; inhibition, % at 3.39 µM; recombinant PAFAH1B3, FP-rhodamine probe, fluorescence polarization; Q15102;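 active = inhibition above the screen-wide average of all tested compounds plus 3 SD, cut at about 25% in these data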;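 note: 0% = enzyme with DMSO only and 100% = wells lacking PAFAH1B3 protein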
# PAFAH1B2 FP inh: blocks human PAF acetylhydrolase 1b catalytic subunit 2. 340,000 tested, 1.2% active. recombinant PAFAH1B2, FP-rhodamine activity probe, fluorescence polarization. inhibition, % at 3.39 µM. P68402;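 active = inhibition above the mean of all tested compounds plus 3 SD, cut at about 24% in these data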;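 note: 0% = enzyme with DMSO and 100% = wells lacking PAFAH1B2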
# pPAFAH FP conf: confirmation of human plasma PAF acetylhydrolase (pPAFAH) inhibitors | recombinant pPAFAH, FP-Rh probe fluorescence polarization | inhibition, % at 3.39 µM | AID 463230 | shares compounds with pPAFAH FP inh | 2,300 tested, 72% active;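 active = mean inhibition of the triplicate above the hit cutoff set for the earlier primary screen, cut at about 25% in these data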;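 note: 0% = enzyme with DMSO and 100% = wells lacking pPAFAH enzyme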
# Numbers without * were called inactive; . = no result given.
SMILES,PAFAH2 inh,Apaf1 inhib,pPAFAH FP inh,PAFAH1B3 FP inh,PAFAH1B2 FP inh,pPAFAH FP conf
Cc1ccccc1OCC(=O)NNC(=S)NC(=O)c1ccco1,1.3,-10.9,1.4,-4.3,-3.6,.
CCCC1=Nc2cc(C(=O)NCCCN3CCN(C)CC3)ccc2Sc2ccccc21,-4.4,7.2,34.5*,5.8,3.2,6.0
CCN(CC(=O)Nc1c(F)cccc1F)C(=O)CNC(=O)c1cccc(C)c1,3.6,-1.0,3.4,1.4,4.1,.
O=C(CSCc1cc(=O)n2ccsc2n1)Nc1ccccc1,-9.0,-3.5,4.9,7.6,1.4,.
CCc1noc(C)c1C(=O)N1CCN(S(=O)(=O)c2ccc(Cl)s2)CC1,1.4,-2.6,1.1,5.0,3.6,.
O=C(Nc1ccc2nc(-c3cccs3)[nH]c2c1)c1cccs1,3.0,2.4,1.7,8.7,8.3,.
Cc1ccc(S(=O)(=O)N2CCN(C(=O)c3ccco3)CC2)c(C)c1,1.4,9.8,-3.5,4.9,-1.8,.
CCn1c(NC(=O)c2cccc(Cn3cc(Cl)cn3)c2)nc2ccccc21,0.4,32.4,65.0*,3.6,3.3,64.5*
COc1ccccc1NC(=O)Nc1ccc(C(N)=O)cc1,-1.4,-9.7,42.1*,0.0,2.0,-0.8
CSc1ncccc1C(=O)Nc1ccc2c(c1)OCCO2,3.2,3.2,6.1,-3.3,0.9,.
COC(=O)c1ccc(-n2c(C)cc(/C=N/Nc3nc(C)cc(=O)[nH]3)c2C)cc1,4.3,-10.4,66.5*,7.0,0.8,89.3*
CN(C)C1(CNC(=O)c2cccc(S(=O)(=O)Nc3ccc(Br)cc3)c2)CCCCC1,-2.8,25.4,42.8*,-2.0,3.8,42.1*
CCn1c(SCC(=O)c2ccc(O)c(O)c2)nnc1-c1ccc(C)cc1,44.6*,2.5,43.1*,14.5,3.5,71.8*
O=C(CCN1C(=O)/C(=C/c2ccco2)SC1=S)Nc1ccc(C(=O)O)c(O)c1,7.2,6.9,39.8*,10.3,6.3,17.9
COc1cccc(=O)c2c(C)n(CC(=O)c3ccccc3)c(C)c12,8.2,14.4,38.0*,7.2,2.3,16.4
O=C(Nc1cccc(S(=O)(=O)N2CCCCC2)c1)c1cc(=O)[nH]c2ccccc12,2.4,21.4,-0.8,3.7,2.3,.
Nc1nnc(CC(=O)N/N=C/c2cccc([N+](=O)[O-])c2)s1,9.5,-7.7,2.3,-1.3,-3.1,.
CSc1ncccc1C(=O)OCC(=O)NC1CCC(C)CC1 (stereo not drawn),36.4*,9.6,51.9*,7.5,0.9,-0.1
O=C1c2ccc(-c3ccc(F)cc3OCc3ccccc3)cc2S(=O)(=O)c2cccc(C(=O)N3CCN(c4ncc(Br)cn4)CC3)c21,-5.6,19.4,42.8*,-7.8,-4.0,32.4*
O=C(O)CCN1C(=O)/C(=C\c2cccc(Oc3ccccc3)c2)SC1=S,11.7,11.1,35.9*,9.0,28.1*,17.0
CCOC(=O)c1c(NC(=O)/C=C/C(=O)O)sc(C)c1-c1ccc(C)c(C)c1,-1.0,11.5,54.0*,10.4,-5.2,63.4*
O=C(N/N=C/c1ccncc1)c1ccc2c(c1)OCO2,9.1,-8.0,41.5*,5.0,2.0,-4.1
CSCC[C@H](NC(=O)[C@H](Cc1ccccc1)n1c(=O)[nH]c2ccccc2c1=O)C(=O)N1CCC(C(=O)O)CC1,-1.6,-2.5,2.6,11.9,-2.0,.
CCCN1CCN(CCCNC(=O)c2ccc(CS(=O)c3ccc(OC)cc3)o2)CC1 (stereo not drawn),0.2,4.6,3.2,-1.0,0.8,.
CN(C)S(=O)(=O)c1cccc(NC(=O)COC(=O)CCOc2ccccc2)c1,-2.2,0.3,12.7,2.5,-3.3,.
SMILES,PAFAH2 inh,Apaf1 inhib,pPAFAH FP inh,PAFAH1B3 FP inh,PAFAH1B2 FP inh,pPAFAH FP conf
O=C(CCN1C(=O)/C(=C\c2ccco2)SC1=S)Nc1ccc(C(=O)O)c(O)c1,16.2,-3.8,49.0*,11.5,1.1,15.2
Cc1ccc(C(=O)OCC(=O)NCc2ccc3c(c2)OCO3)cc1S(=O)(=O)N1CCOCC1,9.9,-6.3,14.5,7.5,3.3,.
Cc1c(/C=N/NC(=O)COc2ccccc2[N+](=O)[O-])c2ccccc2n1C,2.5,2.8,3.4,-3.9,-4.3,.
Cc1cc(NC(=O)c2ccc(NC(=O)C(C)C)cc2)no1,3.7,-7.9,40.8*,2.8,4.4,4.3
Oc1ccc(/C=N/N=C(c2ccccc2)c2ccccc2)c(O)c1O,3.0,.,58.5*,20.7,1.0,82.8*
OCCOCCNc1ncnc2c1c(-c1ccccc1)cn2-c1ccccc1,0.6,6.0,34.6*,5.7,2.6,22.3
CC(C)N(CCCNC(=O)Cn1c(=O)c2cccn2c2ccc(F)cc21)Cc1ccccc1,-4.1,12.0,-2.4,9.6,4.2,.
Cc1cn(CC(=O)N2CCN(c3ccccn3)CC2)c(=O)[nH]c1=O,1.7,.,.,9.6,0.8,.
Cn1c(=O)c(Nc2ccc(O)cc2)c2c3c(cccc31)C(=O)c1ccccc1-2,15.3,6.4,40.7*,22.3,10.2,39.7*
CC(C)Sc1cc(Cl)nc(NC(=O)Nc2ccccc2)n1,-3.9,10.1,1.3,5.0,5.6,.
O=C(COC(=O)c1n[nH]c2ccccc12)NC(=O)NC1CCCCC1,4.3,12.3,-3.4,6.6,2.4,.
COC(=O)CCC(=O)OC1(C)C(=O)C=C2C=C3CCCN3C=C2C1=O (stereo not drawn),10.7,16.3,17.5,9.0,9.4,.
O=C(CNC(=O)c1cccs1)Nc1ccc2c(c1)OCCO2,-6.2,6.0,-2.9,-4.1,-2.8,.
Cc1cc(=O)[nH]c(N/N=C/c2cc(C)n(CC(F)(F)F)c2C)n1,0.4,-4.8,2.8,4.5,7.4,.
N#Cc1ccc(Cl)cc1NC(=O)CSc1nc2nc(-c3cccs3)cc(C(F)(F)F)c2c(=O)[nH]1,.,0.3,-6.5,.,.,.
O=S(=O)(c1cccs1)N1CN(Cc2ccco2)c2nc3ccccc3nc21,1.8,7.5,46.4*,3.2,5.2,15.9
CN(Cc1ccc(Br)s1)C(=O)CNC(=O)c1ccc2c(c1)OCO2,1.9,-2.6,1.7,7.7,4.6,.
COC(=O)c1c(NC(=O)C(=O)NCC2CCCO2)sc2c1CC(C)(C)OC2 (stereo not drawn),6.9,9.2,0.8,7.4,2.2,.
O=C(C[C@H]1C/C=C\CC[C@H](Cc2ccc(F)cc2)C(=O)O[C@H](c2ccccc2)CNC1=O)N[C@H](CO)Cc1ccccc1,5.8,13.5,54.8*,12.6,4.2,-2.9
O=C1c2ccc(-c3ccc(F)cc3OCc3ccccc3)cc2S(=O)(=O)c2cccc(C(=O)N3CCN(c4ncc(Cl)cc4Cl)CC3)c21,1.6,20.4,37.4*,4.4,-6.0,25.4*
Cc1ccc(CNC(=O)c2ccc3c(=O)[nH]c4c(C(=O)NCC5CCCO5)sc(=S)n4c3c2)cc1 (stereo not drawn),31.3*,11.3,38.0*,34.1*,30.0*,75.3*
Cc1cnc(C(=O)OC(C)C(=O)Nc2ccc3c(c2)OCCO3)cn1 (stereo not drawn),5.5,-1.0,-3.0,0.3,-4.9,.
CC(=O)CN1Cc2ccccc2/C1=N\C(=O)Nc1ccccc1,0.4,-10.5,70.5*,8.5,-0.8,7.1
COc1cccc(/C=C(\C)C(=O)c2c(C)cc(C)[nH]c2=O)c1OC,4.4,1.0,12.5,3.0,1.7,.
Cc1ccc(C)c(C(=O)CN2C(=O)NC3(CCCCCC3)C2=O)c1,3.6,8.5,.,2.9,6.3,.
